According to ChEMBL document CHEMBL3045061, “Biological activity of peanut (Arachis hypogaea) phytoalexins and selected natural and synthetic Stilbenoids” (J Agric Food Chem, 2011):
Calls of active or inactive are those of the source. No cut-off for these calls is given here.

What was measured:
Botrytis cinerea [1] = assay: Antifungal activity against Botryotinia fuckeliana assessed as growth inhibition after 72 hr by NCCLS M27-A broth microdilution method; type: functional, organism-based
Method in brief: (§1)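 Broth microdilution adapted from the NCCLS M27-A yeast method for conidia-forming filamentous plant pathogens. Growth inhibition was read at 48 h and 72 h for Botrytis cinerea, and at 120 h and 144 h for Phomopsis viticola and P. obscurans. The highest concentration tested was 30 μM. Captan served as the internal standard. Means were compared by ANOVA with Fisher's protected LSD.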

Botrytis cinerea [2] = assay: Antifungal activity against Botryotinia fuckeliana assessed as growth inhibition after 48 hr by NCCLS M27-A broth microdilution method; type: functional, organism-based; method in brief: as §1
[3] = Octanol-water partition coefficient, log P of the compound by HPLC analysis; type: physicochemical
Method in brief: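 Log P was estimated by isocratic reversed-phase HPLC on a Gemini C18 column (5 μm, 4.6 × 150 mm). The mobile phase was MeOH/H2O/2% HCOOH in H2O (55:43:2, w/w) at 1.0 mL/min and 37 °C, with samples dissolved in the mobile phase. Capacity factor K = (t1 − t0)/t0, with t0 taken from D2O. […] At least 5 injections were made.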

Phomopsis obscurans [4] = assay: Antifungal activity against Phomopsis obscurans assessed as growth inhibition at 30 uM after 144 hr by NCCLS M27-A broth microdilution method; type: functional, organism-based; settings: Paraphomopsis obscurans; method in brief: as §1
Diaporthe ampelina [5] = assay: Antifungal activity against Diaporthe ampelina assessed as growth inhibition after 120 hr by NCCLS M27-A broth microdilution method; type: functional, organism-based; method in brief: as §1
Phomopsis obscurans [6] = assay: Antifungal activity against Phomopsis obscurans assessed as growth inhibition after 120 hr by NCCLS M27-A broth microdilution method; type: functional, organism-based; settings: Paraphomopsis obscurans; method in brief: as §1
Phomopsis obscurans [7] = assay: Antifungal activity against Phomopsis obscurans assessed as growth inhibition after 144 hr by NCCLS M27-A broth microdilution method; type: functional, organism-based; settings: Paraphomopsis obscurans; method in brief: as §1
Diaporthe ampelina [8] = assay: Antifungal activity against Diaporthe ampelina assessed as growth inhibition after 144 hr by NCCLS M27-A broth microdilution method; type: functional, organism-based; method in brief: as §1
Diaporthe ampelina [9] = assay: Antifungal activity against Diaporthe ampelina assessed as growth inhibition at 30 uM after 144 hr by NCCLS M27-A broth microdilution method; type: functional, organism-based; method in brief: as §1

SMILES: CC(C)(O)C(O)Cc1c(O)cc(/C=C/c2ccccc2)cc1O (centres undefined) [ARAHYPIN-4]
- Activity (Botrytis cinerea [1]): inactive
- Activity (Botrytis cinerea [2]): inactive
- logP [3]: 2.59

SMILES: Oc1ccc(/C=C/c2ccccc2)cc1O
- Activity (Botrytis cinerea [1]): inactive
- Activity (Botrytis cinerea [2]): Active
- Activity (Phomopsis obscurans [4]): inactive
- Activity (Diaporthe ampelina [5]): inactive

SMILES: Oc1cccc(/C=C/c2ccccc2)c1 [(E)-3-STILBENOL]
- Activity (Phomopsis obscurans [4]): Active
- logP [3]: 3.22

SMILES: CC(C)(O)C(O)Cc1c(O)cc(/C=C/c2ccc(O)cc2)cc1O (centres undefined) [ARAHYPIN-3]
- Activity (Botrytis cinerea [1]): inactive
- Activity (Botrytis cinerea [2]): inactive
- logP [3]: 1.59

SMILES: CC(C)/C=C/c1c(O)cc(/C=C/c2ccc(O)cc2)cc1O [ARACHIDIN-3]
- Activity (Botrytis cinerea [1]): inactive
- Activity (Botrytis cinerea [2]): inactive
- Activity (Phomopsis obscurans [6]): inactive
- Activity (Phomopsis obscurans [7]): inactive
- logP ([3]; read-out: logP): 2.83

SMILES: CC(C)/C=C/c1c(O)cc(/C=C/C2=CC(=O)OC2CC(=O)O)cc1O (centres undefined)
- Activity (Botrytis cinerea [1]): inactive
- Activity (Botrytis cinerea [2]): inactive
- Activity (Phomopsis obscurans [6]): inactive
- Activity (Phomopsis obscurans [7]): inactive
- logP ([3]; read-out: logP): 2.59

SMILES: Oc1ccc(/C=C/c2cc(O)cc(O)c2)cc1 [RESVERATROL]
- Activity (Botrytis cinerea [1]): inactive
- Activity (Botrytis cinerea [2]): Active
- Activity (Phomopsis obscurans [4]): inactive
- Activity (Diaporthe ampelina [5]): inactive
- logP ([3]; read-out: logP): 1.35

SMILES: CC(C)=CCc1c(O)cc(/C=C/c2ccc(O)cc2)cc1O [ARACHIDIN-2]
- Activity (Botrytis cinerea [1]): inactive
- Activity (Botrytis cinerea [2]): inactive
- Activity (Phomopsis obscurans [6]): inactive
- Activity (Phomopsis obscurans [7]): inactive
- logP ([3]; read-out: logP): 2.56

SMILES: CC(C)/C=C/c1c(O)cc(/C=C/c2ccc(O)c(O)c2)cc1O [ARACHIDIN-1]
- Activity (Botrytis cinerea [1]): inactive
- Activity (Botrytis cinerea [2]): inactive
- Activity (Phomopsis obscurans [6]): inactive
- Activity (Phomopsis obscurans [7]): inactive
- logP [3]: 2.44

SMILES: CC(C)=CCC/C(C)=C/Cc1c(O)cc(/C=C/c2ccc(O)cc2O)cc1O [CHLOROPHORIN]
- Activity (Botrytis cinerea [1]): Active
- Activity (Botrytis cinerea [2]): Active
- Activity (Phomopsis obscurans [4]): Active
- Activity (Diaporthe ampelina [5]): Active
- logP [3]: 3.29

SMILES: COc1cccc(CCc2ccc(O)cc2)c1
- Activity (Phomopsis obscurans [4]): Active
- logP [3]: 3.07

SMILES: COc1cccc(/C=C/c2ccc(O)cc2)c1 [(E)-5-METHOXY-4'-STILBENOL]
- Activity (Phomopsis obscurans [4]): Active
- Activity (Diaporthe ampelina [5]): Active
- logP [3]: 3.14

SMILES: CC(C)(O)C(O)Cc1cc(/C=C/c2cc(O)cc(O)c2)ccc1O (centres undefined) [ARAHYPIN-2]
- Activity (Botrytis cinerea [1]): inactive
- Activity (Botrytis cinerea [2]): inactive
- Activity (Phomopsis obscurans [6]): Active
- Activity (Phomopsis obscurans [7]): inactive
- logP [3]: 1.36

SMILES: COc1ccc(/C=C/c2cc(O)cc(O[C@@H]3O[C@H](CO)[C@@H](O)[C@H](O)[C@H]3O)c2)cc1O [RHAPONTIN]
- Activity (Botrytis cinerea [1]): Active
- Activity (Phomopsis obscurans [4]): Active
- logP [3]: 0.74

SMILES: COc1cc(/C=C/c2ccc(O)cc2)cc(OC)c1 [PTEROSTILBENE]
- Activity (Botrytis cinerea [1]): Active
- Activity (Botrytis cinerea [2]): Active
- Activity (Phomopsis obscurans [4]): Active
- logP ([3]; read-out: logP): 3.15

SMILES: O=C1C2CC=CCC2C(=O)N1SC(Cl)(Cl)Cl (centres undefined)
- Activity (Diaporthe ampelina [8]): Active

SMILES: CC(C)=CCc1c(O)cc(/C=C/c2ccccc2)cc1O [CHIRICANINE A]
- Activity (Botrytis cinerea [1]): inactive
- Activity (Botrytis cinerea [2]): inactive
- Activity (Phomopsis obscurans [6]): inactive
- Activity (Phomopsis obscurans [7]): Active
- Activity (Diaporthe ampelina [8]): Active
- logP [3]: 3.46

SMILES: Oc1ccc(/C=C/c2cccc(O)c2)cc1 [(E)-3,4'-STILBENDIOL]
- Activity (Phomopsis obscurans [4]): Active
- logP ([3]; read-out: logP): 2.08

SMILES: COc1cc(O)cc(/C=C/c2ccccc2)c1 [PINOSYLVIN METHYL ETHER]
- Activity (Phomopsis obscurans [4]): Active
- Activity (Diaporthe ampelina [5]): Active
- logP ([3]; read-out: logP): 3.21

SMILES: COc1ccc(/C=C/c2cc(OC)cc(OC)c2)cc1 [TRISMETHOXYRESVERATROL]
- Activity (Phomopsis obscurans [4]): Active
- logP ([3]; read-out: logP): 4.07

SMILES: Oc1cc(O)cc(/C=C/c2ccccc2)c1 [PINOSYLVIN]
- Activity (Botrytis cinerea [1]): inactive
- Activity (Botrytis cinerea [2]): Active
- Activity (Phomopsis obscurans [4]): inactive
- Activity (Diaporthe ampelina [5]): inactive
- logP ([3]; read-out: logP): 2.25

SMILES: CC(C)/C=C/c1c(O)cc(/C=C/c2ccccc2)cc1O [ARAHYPIN-1]
- Activity (Botrytis cinerea [1]): inactive
- Activity (Botrytis cinerea [2]): inactive
- Activity (Phomopsis obscurans [6]): Active
- Activity (Phomopsis obscurans [7]): Active
- Activity (Diaporthe ampelina [8]): Active
- logP [3]: 3.71

SMILES: Oc1cccc(CCc2ccccc2)c1 [3-PHENETHYLPHENOL]
- Activity (Phomopsis obscurans [4]): Active
- Activity (Diaporthe ampelina [9]): Active
- Activity (Diaporthe ampelina [5]): Active
- logP [3]: 3.19

SMILES: COc1cc(/C=C/c2ccccc2)cc(OC)c1 [3,5-O-DIMETHYLPINOSYLVIN]
- Activity (Phomopsis obscurans [4]): inactive
- logP ([3]; read-out: logP): 4.15

SMILES: CC1(C)C=Cc2c(O)cc(/C=C/c3ccc(O)cc3)cc2O1 [ARAHYPIN-5]
- Activity (Botrytis cinerea [1]): inactive
- Activity (Botrytis cinerea [2]): inactive
- Activity (Diaporthe ampelina [8]): Active
- logP [3]: 3.34
